# A selection: hits, their analogues and other compounds. The true share with any hit is near 9.3%.
# DAT uptake mod: changed human dopamine transporter uptake under cocaine IC80. 1.3% of 110,000 active. AID 449768. Q01959. B-score at 10 µM. LLC-PK1 hDAT cells, [14C]-dopamine uptake with cocaine IC80; actives deviate in either direction;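 active = Z score or B-score, a plate-position-corrected score, falls beyond the plate's 99.7% confidence bounds, in either direction; inactive = both scores lie inside the 99.7% bounds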;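 also: scored against the spread of the other compound wells on the same plate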
# PostGolgi yeast: growth inhibition of a yeast mutant, post-Golgi transport screen | 0.9% of 98,000 active | post-Golgi transport phenotypic cell assay | inhibition, % at 10 µM;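 also: yeast cells grown in 1536-well plates; yeast grown about 18 h at 30C before absorbance read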
# D1 mod: D1 dopamine receptor (human) allosteric modulation; 5.9% of 58,000 active; AID 641; B-score at 10 µM; HEK293 D1, CRE-luciferase, dopamine EC30 potentiation; actives deviate in either direction; P21728;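 active = luminescence count or its row- and column-corrected plate score outside the 99.7% band of the plate's sample wells, on either side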
# Target sequence (P21728 whole entry, looked up): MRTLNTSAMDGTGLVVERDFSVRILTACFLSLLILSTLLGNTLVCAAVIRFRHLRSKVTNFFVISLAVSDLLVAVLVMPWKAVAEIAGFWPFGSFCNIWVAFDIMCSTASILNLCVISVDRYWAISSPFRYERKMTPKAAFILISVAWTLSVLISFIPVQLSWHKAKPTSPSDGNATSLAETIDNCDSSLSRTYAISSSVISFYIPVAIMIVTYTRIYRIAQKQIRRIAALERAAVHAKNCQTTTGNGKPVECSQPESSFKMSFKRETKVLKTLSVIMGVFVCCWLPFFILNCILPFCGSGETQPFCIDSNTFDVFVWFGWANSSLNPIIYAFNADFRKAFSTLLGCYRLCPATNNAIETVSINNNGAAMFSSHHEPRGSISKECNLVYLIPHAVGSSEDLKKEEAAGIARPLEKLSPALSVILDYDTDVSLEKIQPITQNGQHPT
# Ecoli WT expand: blocks growth of wild type E. coli BW25113; OD600 absorbance; growth inhibition, % at 100 µM; 0.15% of 98,000 active; AID 710;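 active = growth inhibition above about 50% at one test dose, limit read from the data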;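 also: growth measured after 20 h incubation at 37 °C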
# Ecoli tolC: E. coli tolC mutant growth inhibition | E. coli BW25113 tolC mutant growth, OD615 | growth inhibition, % at 10 µM (by protocol) | 2.2% of 65,000 active | AID 573;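 active = growth inhibition at or above a cutoff equal to the mean over every tested compound plus 3 SD, cut at about 60% in these data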;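 also: growth measured after 20 h incubation at 37 °C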
#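 test system = E. coli BW25113 ΔtolC::kan bacteria | medium = LB with kanamycin 50 µg/mL | signal = OD at 615 nm | schedule = 37 °C, 20 h exposure | evaluation = % inhibition of E. coli growth | compound dosing = one dose of 10 µM final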
# PostGolgi ctrl: inhibits growth of the yeast control strain. inhibition, % at 10 µM. AID 738. 5% of 98,000 active. efflux-deficient yeast background strain, growth absorbance A615, 16 h
# Starred values were filed as active, the others as inactive; / = not tested or not shown. Rule as the data show it, unless noted: active = inhibition above about 30%; inactive = the rest.
SMILES,DAT uptake mod,PostGolgi yeast,D1 mod,Ecoli WT expand,Ecoli tolC,PostGolgi ctrl
CCOC(=O)c1oc2ccccc2c1NC(=O)c1ccc2c(c1)OCO2,-0.144,0.8,/,-12.0,0.3,27.8
N#Cc1c(N)nc(SCc2ccccn2)c(C#N)c1-c1cccs1,0.0717,10.2,/,-5.0,8.1,54.1*
O=C(Oc1c(Cl)cc(Cl)c2cccnc12)N1CCCCC1,1.05,-0.5,0.233,3.0,19.0,42.8*
O=[N+]([O-])c1ccc(N2CCN(c3ccc(Cl)nn3)CC2)cc1NC1CC1,0.202,/,/,/,/,/
CC1CCCN(c2ncnc3c2cnn3-c2ccc(Cl)cc2)C1 (configuration not stated),0.00508,/,/,/,96.1*,/
Cc1cc(NC(=O)C2CCCCC2)n(-c2nc3ccccc3[nH]2)n1,-0.314,1.4,/,3.0,/,12.2
CCCc1nc(SC2CCCC2)c2c(=O)n(C)c(=O)n(C)c2n1,0.91,21.6,1.55,-2.0,84.0*,18.1
CC(=O)Nc1ccccc1N(C)S(=O)(=O)c1ccc(C)cc1,0.518,5.3,-0.858,-1.0,-24.0,2.5
CC1(C)[N+]([O-])=C2C(=[N+]([O-])C1(C)C)c1ccccc1/C2=N\O,-0.882,-7.2,0.018,-2.0,-6.7,2.7
COC(=O)c1cc2c(-c3ccccc3)c(C)c3ccccn3c-2c1C(=O)OC,0.86,4.7,/,-9.0,/,42.5*
CCc1ccc2c(COC(=O)c3n[nH]c4ccccc34)cc(=O)oc2c1,-0.643,-4.0,-0.535,-2.0,21.2,37.3*
CCn1c(Cn2nnc(-c3ccccc3)n2)nnc1SCC(=O)N1CCOCC1,0.1,25.0,0.0177,5.0,2.3,2.7
CC(=O)c1ccc(N2CCC(c3cc(-c4ccc(Cl)cc4)n[nH]3)CC2)c([N+](=O)[O-])c1,1.34,40.8*,/,-12.0,/,43.1*
CC(C)NS(=O)(=O)c1ccc(CCC(=O)Nc2ccc3c(c2)OCO3)cc1,0.381,1.6,/,-10.0,/,-3.0
Brc1ccc([C@H]2CN3CCSC3=N2)cc1,-0.378,/,/,/,/,/
CCOC(=O)C(NC(C)=O)(Nc1cccc(F)c1)C(F)(F)F (configuration not stated),0.331,8.1,-6.42*,-5.0,-14.6,-5.4
Cc1nc2ccc(C(C(F)(F)F)(C(F)(F)F)C(F)(F)F)cc2[nH]1,-1.11,8.0,1.46,3.0,99.5*,66.4*
O=C(c1ccc(=O)oc1)N1CCCc2ccccc21,-0.558,5.1,0.0549,5.0,-13.1,2.6
COc1cccc(CN2C[C@]34C=C[C@@H](C[C@@H]3S2(=O)=O)O4)c1,-0.724,/,/,/,/,/
COc1ccc(CCNC(=O)CSc2nc3ccccc3o2)cc1,-0.362,4.6,/,-1.0,/,1.8
Cc1cc(C)nc(Sc2nc(Cl)nc(N(c3ccccc3)c3ccccc3)n2)n1,0.312,-0.1,/,6.0,/,-1.8
CCC(=O)NC(=S)Nc1ccc(Cl)cn1,2.22*,5.3,/,10.0,/,-1.0
CC(C)CNc1cc(=O)n(C)c(=O)n1C,0.54,6.4,0.289,9.0,-15.4,47.9*
Cc1csc(NC(=O)CSc2nnc(-c3ccccn3)n2-c2ccc(C)c(C)c2)n1,2.68*,4.1,1.18,-19.0,14.3,1.3
O=C(CCl)c1ccc(Cc2ncc(C(F)(F)F)cc2Cl)s1,-0.489,85.6*,/,25.0,/,28.0
SMILES,DAT uptake mod,PostGolgi yeast,D1 mod,Ecoli WT expand,Ecoli tolC,PostGolgi ctrl
CCOc1cc(C2C(C(=O)c3ccc(C)o3)=C(O)C(=O)N2CCc2ccccc2)ccc1O (configuration not stated),-4.62*,-7.1,-0.0871,-3.0,3.3,4.3
COc1ccc(C(=O)Nc2ccc(S(=O)(=O)N3CCc4ccccc43)cc2)cc1,0.551,/,/,/,/,/
Cc1cc(/C=N/n2cnnc2)c(C)n1-c1ccc(OCc2ccc(Cl)cc2)cc1,0.64,10.8,/,-8.0,/,77.6*
COc1cc(C2c3c(oc4c(C)cc(C)cc4c3=O)C(=O)N2Cc2cccnc2)ccc1O (configuration not stated),0.161,/,11.5*,/,-5.9,/
COC(=O)c1ccc(Oc2nc(N3CCCCC3)nc(N3CCOCC3)n2)cc1,-0.167,-12.5,0.204,-5.0,65.7*,8.4
CN(C)CCn1c(C(=O)Nc2ccccc2)cc2ccccc21,0.0215,-5.9,-2.74*,-7.0,-43.2,-1.0
O=C(CSCc1cccc(Br)c1)N1CCOCC1,0.407,1.5,0.244,-6.0,-14.6,11.1
